Hits are enriched below; roughly 1.1% of the tested compounds scored in any of these assays.
SKN-1 inh: C. elegans SKN-1 inhibition; inhibition, % at 21.8 µM; 360,000 tested, 0.49% active; AID 624304; C. elegans VP596 Pgst-4::GFP/RFP ratio, acrylamide-induced, 24 h;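 active = interference check ratio from 0.5 to 1.5 plus GFP to RFP signal ratio inhibition reaching or exceeding a fixed threshold, cut at about 30% in these data, passing the limit was not always enough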
Tb MetRS inh: Trypanosoma brucei MetRS inhibition; purified T. brucei MetRS, ATP depletion, Kinase-Glo luminescence; 360,000 tested, 0.4% active; inhibition, % at 11.9 µM;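 active = inhibition above a per-plate cutoff of the control wells' mean inhibition plus 3 SD, cut at about 5.5% in these data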;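 also: 0% = DMSO wells median and 100% = median of wells with control inhibitor compound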
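Material – parasite MetRS enzyme · Medium – HEPES-MgCl2-KCl buffer plus DTT, spermine, BSA, pyrophosphatase · Reagent – ATP, methionine and E. coli bulk tRNA substrates · Times – 15 min enzyme-compound preincubation, 2 h reaction, 10 min detection, 25 °C · Measured by – luminescence of leftover ATP · Evaluation – percent inhibition relative to median high and low control wells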
GC-A act: GC-A (human) enzyme activation | P16066 | HEK293 GC-A cells, cGMP TR-FRET, EC30 ANP; 0% at EC30 ANP, 100% saturating ANP | activation, % at 10 µM | 370,000 tested, 0.14% active | AID 1671463; in the data active = activation above about 40%
MT1-MMP act inh: MT1-MMP (human) activation inhibition | GFP/RFP ratio change, % at 20 µM | HT1080 RFP-PRO-GFP cells, GFP/RFP ratio fluorescence, overnight; percent of plate control window, DMSO zero | P50281 | 360,000 tested, 0.061% active;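 active = GFP/RFP ratio change of at least 30% with cell ATP level not reduced by more than half and red fluorescence within 50% of control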
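Assay system – RFP-PRO-GFP reporter HT1080 cells · Compound dosing – single dose of 20 µM compound, 1% DMSO final · Incubation – overnight compound exposure at 37 °C · Measure – GFP/RFP fluorescence ratio · Benchmarks – DMSO wells and RFP-L50D-GFP cells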
GC-B act: GC-B (human) receptor activation | P20594 | HEK293-GC-B cells, CNP EC30, cGMP TR-FRET; 0% at EC30 CNP, 100% saturating CNP | activation, % at 10 µM | 370,000 tested, 0.11% active;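 active = activation at 10 µM reaching about 35% in either raw or pattern-adjusted values, limit read from the data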
A1 inh: inhibitors of the anti-apoptotic protein A1, read as caspase activation; MEF A1-2A-BIM cells, Caspase-Glo 3/7 luminescence, 3 h; percent of clofoctol response, vehicle zero; caspase activation, % (no concentration beside the values); AID 2462; 330,000 tested, 0.066% active;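 active = over half of replicate activation scores above 10%, or exactly half above 10 with the replicate mean above 10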
Active calls of the source: *; ? = inconclusive; · = no result given.

SMILES	SKN-1 inh	Tb MetRS inh	GC-A act	MT1-MMP act inh	GC-B act	A1 inh
Brc1ccccc1-n1nnc(-c2cccnc2)n1	32	0	2	2	-3	1
CCCCc1cccc2[nH]cc(C)c12	·	·	-2	·	2	·
CCCC1CCC2(CC1)CCC2OC(=O)Nc1cccc(C(F)(F)F)c1 (stereo not drawn)	·	·	-2	·	-9	·
Cc1ccc(-n2c(COc3ccccc3)nnc2SCC(=O)Nc2ccccc2-c2ccccc2)cc1	·	·	-7	·	5	·
O=C(C1CCCCC1)N1CCN(S(=O)(=O)c2ccc(Cl)cc2)CC1	37*	-1	-4	-1	-6	0
COc1ccc(CNC(C)C2COc3ccccc3O2)c(OC)c1 (stereo not drawn)	37*	-2	-6	-4	-9	0
O=C(Nc1ccc(Cl)cc1Cl)OC1CCC12CCC(c1ccccc1)CC2 (stereo not drawn)	·	·	-2	·	-6	·
O=C(O)c1ccc(CSc2nnc(-c3ccco3)o2)cc1	12	0	-2	1	3	-2
O=C(Nc1ccc(SC(F)F)cc1)c1ccccc1F	41*	0	1	5	2	-7
O=C(CN1CCN(S(=O)(=O)N2CCCCC2)CC1)Nc1cc(Cl)cc(Cl)c1	37*	0	-4	3	-6	1
CCOC(=O)Cc1nc(N2CCCN(C(C)=O)CC2)c2c(C)c(C(=O)OCC)sc2n1	·	·	1	·	9	·
CCOC(=O)/C(C#N)=C\c1ccc(OCC(=O)Nc2ccc(C)cc2C)c(OC)c1	-10	-1	47*	-2	2	1
COc1ccccc1Cn1nnc2c(=O)[nH]c(C3CCN(C(=O)c4ccccc4Cl)CC3)nc21	14	-1	36	0	48*	0
COc1cc(-c2nc3cnccn3c2Nc2c(C)cccc2C)ccc1O	-5	-1	1	1	-5	1
Clc1ccc(C=Cc2ccccn2)cc1	72*	0	6	0	-3	·
CCCCNC(=O)C[C@H]1C[C@@]2(C(=O)OC)C(=C[C@H](C(C)(C)C)O[C@@H]2C)N(Cc2cccc3ccccc23)C1=O	·	·	-13	·	-18	·
CC(=O)C1(C(=O)NC2CCCC2)CC(c2ccccn2)=NO1 (stereo not drawn)	·	·	2	·	4	·
Cc1[nH]c2ccc(C(=O)N3CCN(c4ccccc4Cl)CC3)cc2c1C	5	0	3	1	2	0
COc1ccc(Cl)cc1-c1cc(C(=O)NCc2ccc(F)cc2)[nH]n1	3	0	43*	1	21	·
N#CC1=C(N)Oc2cc(N)ccc2C1c1ccccc1F (stereo not drawn)	13	0	38	-38	1	1
O=C(N[C@@H]1C[C@@H]2O[C@@H](CO)CC[C@@H]2O[C@@H]1CCc1ccc(-c2ccccc2)cc1)c1cnccn1	·	·	4	·	-4	·
Cc1nn(Cc2ccc(F)cc2)c2sc(C(=O)Nc3ccc(N4CCOCC4)cc3N3CCOCC3)cc12	-1	0	32	-6	40*	0
Cc1ccc(S(=O)(=O)c2nnn3c2nc(Nc2cccc(C)c2)c2ccccc23)cc1	-1	0	49*	1	50*	?
CC(C)Oc1cccc(-c2n[nH]c(=S)n2N=Cc2cccc([N+](=O)[O-])c2)c1	·	·	0	·	-10	·
O=C(CCNS(=O)(=O)c1ccc(Br)s1)NC1CCCC1	-1	0	4	-3	1	1
SMILES	SKN-1 inh	Tb MetRS inh	GC-A act	MT1-MMP act inh	GC-B act	A1 inh
CN(CC(=O)Nc1cccc(F)c1)C(=O)CC1CC2CCC1C2 (stereo not drawn)	36*	0	5	1	2	-1
N#Cc1cccc(NC(=O)O[C@@H]2CC[C@@]34CCCN3C(=O)CCC[C@H]4C2)c1	·	·	-2	·	-8	·
O=[N+]([O-])c1cc(S(=O)(=O)N2CCCC2)ccc1N/N=C/c1cccs1	36*	0	-4	9	-14	-1
COC(=O)[C@]12C[C@H](CC(=O)NCCCN3CCCC3=O)C(=O)N(CCC3=CCCCC3)C1=C[C@H](C(C)C)O[C@@H]2C1CC1	·	·	-1	·	1	·
Fc1ccc(OCc2nc(-c3cccs3)no2)cc1	39*	-1	·	3	·	-3
Cc1ccc(Cc2c(-c3ccc(Cl)cc3)nc3cc(C)ccn23)cc1	-2	0	36	1	48*	·
COc1ccc(CNc2ncnc3c2[nH]c2cc(OC)c(OC)cc23)cc1	9	0	2	14	3	1
CC(C)CCN(C)C1CCN(C(=O)Nc2ccccc2)CC1	·	·	2	·	-4	·
CCOc1ccc(-n2c(SCC(=O)Nc3ccc(S(=O)(=O)Nc4cc(C)nc(C)n4)cc3)nnc2-c2ccc(C)cc2)cc1	·	·	-1	·	2	·
Cn1c(N)c(C(=O)COC(=O)c2cc(C3CC3)nc3ccccc23)c(=O)n(C)c1=O	4	0	6	0	36*	0
C[C@H]1[C@@H](NC(=O)c2ccc(Cl)cc2)CC[C@@]23CCCN2C(=O)CCC[C@@H]13	·	·	2	·	1	·
c1ccc(CNc2nc(NCc3ccccc3)c3ccccc3n2)cc1	32	6.5*	·	-6	·	0
CCC12CN(C(=O)c3ccc(OC)cc3)CC(CC)(CN(C(=O)c3ccc(OC)cc3)C1)C2=O	-6	0	-4	0	75*	1
O=C(Cn1ncc(Cl)c(Cl)c1=O)N1CCN(Cc2ccccc2)CC1	7	0	8	-11	3	·
CC(C)[C@H](NC(=O)OC(C)(C)C)C(=O)N1CCC(Oc2cccnc2)CC1	·	·	3	·	0	·
O=C(CSc1nnc(COc2ccc(Cl)cc2)n1Cc1ccco1)Nc1ccc2c(c1)OCO2	·	·	-12	·	-10	·
CC1(C)NC(=O)N(CC(=O)Nc2nc(-c3ccc(F)cc3)cs2)C1=O	10	1	48*	3	7	-3
c1ccc(SCc2nc3ccccc3[nH]2)cc1	18	6.5*	-2	0	-3	-6
NCCSC1CC(=O)N(c2ccc(Cl)c(Cl)c2)C1=O (stereo not drawn)	12	0	0	1	9	0
CCN(CC)S(=O)(=O)c1cccc2c(N(C)C)cccc12	45*	0	5	-2	-2	0

Screens (PubChem BioAssay)
